Source: article PMC2921709 (ChemMedChem, 2010)
Where two headings read alike, the source gives them in different places.

Legend:
[1] = test system: Bovine brain tubulin (colchicine site); experiment: Inhibition of [3H]colchicine binding to tubulin; settings: tubulin 1 μM, [3H]colchicine 5 μM; for Colchicine Binding Inhibition [%], 1 μM: compound 1 μM; for Colchicine Binding Inhibition [%], 5 μM: compound 5 μM
HT-29 = experiment: MTT growth inhibition, HT-29 colon adenocarcinoma cells; assay type: cell-based, human; settings: read-out: GI50 HT-29
How it was run: (§1)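 Cells seeded at 8 × 10^3 per well in 96-well plates and held 18 h at 37 °C, 5% CO2. Medium then replaced with test compound in complete medium at various concentrations for 72 h continuous exposure. Viability read by MTT. GI50 is the concentration giving 50% proliferation inhibition, from dose–response curves; mean ± SE of ≥3 independent experiments. Media: leukemia lines in RPMI-1640; solid-tumour lines in DMEM with penicillin G 115 U mL−1, streptomycin and 10% FBS.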

ARO = experiment: MTT growth inhibition, ARO anaplastic thyroid cells; assay type: cell-based, human; settings: read-out: GI50 ARO
How it was run: as §1

Hep G2 = experiment: MTT growth inhibition, HepG2 hepatoma cells; assay type: cell-based, human; settings: read-out: GI50 Hep G2
How it was run: as §1

IGROV = experiment: MTT growth inhibition, IGROV ovarian cancer cells; assay type: cell-based, human; settings: read-out: GI50 IGROV
How it was run: as §1

MCF-7 = experiment: MTT growth inhibition, MCF-7 breast adenocarcinoma cells; assay type: cell-based, human; settings: read-out: GI50 MCF-7
How it was run: as §1

HeLa = experiment: MTT growth inhibition, HeLa cervix carcinoma cells; assay type: cell-based, human; settings: read-out: GI50 HeLa
How it was run: as §1

HL-60 = experiment: MTT growth inhibition, HL-60 promyelocytic leukemia cells; assay type: cell-based, human; settings: read-out: GI50 HL-60
How it was run: as §1

ML2 = experiment: MTT growth inhibition, ML-2 myeloid leukemia cells; assay type: cell-based, human; settings: read-out: GI50 ML2
How it was run: as §1

K562 = experiment: MTT growth inhibition, K562 chronic myelogenous leukemia cells; assay type: cell-based, human; settings: read-out: GI50 K562
How it was run: as §1

RS 4;11 = experiment: MTT growth inhibition, RS 4; assay type: cell-based, human; settings: read-out: GI50 RS 4;11
How it was run: as §1

Jurkat = experiment: MTT growth inhibition, Jurkat T-leukemia cells; assay type: cell-based, human; settings: read-out: GI50 Jurkat
How it was run: as §1

Bovine brain tubulin = experiment: Inhibition of tubulin polymerization; assay type: biochemical; settings: for IC50: read-out: Tubulin Assembly IC50, tubulin 10 μM, 20 min incubation, ± SD
Jurkat cells [2] = experiment: Flow cytometric cell-cycle analysis; assay type: cell-based, human; settings: 24 h treatment
How it was run: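 Jurkat cells in exponential growth, 5 × 10^5 per sample, exposed to test compound at various concentrations for 24 h. Cells fixed in ice-cold 70% ethanol, treated with lysis buffer containing RNase A and 0.1% Triton X-100, then stained with PI. DNA content measured by flow cytometry and phases assigned from DNA histograms. Mean ± SEM of two independent experiments.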

Jurkat cells [3] = experiment: Annexin V-FITC/PI apoptosis assay; assay type: cell-based, human; settings: 24 h treatment
How it was run: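 Jurkat cells exposed to test compound at various concentrations for 24 or 48 h, then harvested. Co-labelled with annexin V–FITC and PI and analysed by flow cytometry (excitation 488 nm; emission 525 and 585 nm). Reported as mean percentage of annexin-V-positive cells ± SEM, three independent experiments.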

solid tumor cells = experiment: MTT growth inhibition, solid tumor cell lines; assay type: cell-based; settings: Homo sapiens, 72 h, read-out: GI50, solid tumor cells
How it was run: as §1

leukemia cells = experiment: MTT growth inhibition, leukemia cell lines; assay type: cell-based, human; settings: 72 h, MTT
How it was run: as §1

[4] = test system: panel of human tumor cell lines; experiment: MTT growth inhibition, whole panel of human tumor cell lines; assay type: cell-based; settings: 72 h, read-out: GI50, all cell lines tested
How it was run: as §1

[5] = Homo sapiens, Thyroid cell, 72 h

COc1ccc(/C=C\c2cc(OC)c(OC)c(OC)c2)cc1O [CA-4, combretastatin A-4, reference compound]
Colchicine Binding Inhibition [%], 1 μM [1]: 84 ± 3%
Colchicine Binding Inhibition [%], 5 μM [1]: 98 ± 0.3%

CCn1ccc2c3c(=O)cc(-c4cccnc4)[nH]c3ccc21 [Compound 13, 3-Ethyl-7-(pyridin-3-yl)-3H-pyrrolo[3,2-f]quinolin-9(6H)-one]
GI50 (HT-29; Homo sapiens, HT-29, 72 h): 0.85 ± 0.14 µM
GI50 (ARO; [5]): 0.45 ± 0.07 µM
GI50 (Hep G2; Homo sapiens, HepG2, 72 h): 0.5 ± 0.05 µM
GI50 (IGROV; Homo sapiens, IGROV, 72 h): 0.65 ± 0.15 µM
GI50 (MCF-7; Homo sapiens, MCF7, 72 h): 0.85 ± 0.15 µM
GI50 (HeLa; Homo sapiens, HeLa, 72 h): 0.4 ± 0.05 µM
GI50 (HL-60; Homo sapiens, HL-60, 72 h): 0.03 ± 0.002 µM
GI50 (ML2; Homo sapiens, ML-2, 72 h): 0.3 ± 0.04 µM
GI50 (K562; Homo sapiens, K562, 72 h): 0.24 ± 0.03 µM
GI50 (RS 4;11; Homo sapiens, RS4-11, 72 h): 0.04 ± 0.007 µM
GI50 (Jurkat; Homo sapiens, Jurkat, 72 h): 0.05 ± 0.004 µM
IC50 (Bovine brain tubulin): 2.4 ± 0.4 µM
Colchicine Binding Inhibition [%], 5 μM [1]: 23 ± 6%
Colchicine Binding Inhibition [%], 50 μM ([1]; compound 50 μM): 65 ± 0.3%
effect on cell-cycle progression (G2/M arrest, in words) (Jurkat cells [2]): only induced G2/M arrest at yet higher concentrations
induction of apoptotic (annexin-V-positive) cells, in words (Jurkat cells [3]): lower efficacy

CCn1cc(C)c2c3c(=O)cc(-c4ccccc4)[nH]c3ccc21 [Compound 17, 3-Ethyl-1-methyl-7-phenyl-3H-pyrrolo[3,2-f]quinolin-9(6H)-one]
GI50 (HT-29; Homo sapiens, HT-29, 72 h): > 50 µM
GI50 (ARO; [5]): > 50 µM
GI50 (Hep G2; Homo sapiens, HepG2, 72 h): 5.8 ± 1.1 µM
GI50 (IGROV; Homo sapiens, IGROV, 72 h): > 50 µM
GI50 (MCF-7; Homo sapiens, MCF7, 72 h): > 50 µM
GI50 (HeLa; Homo sapiens, HeLa, 72 h): 4.5 ± 0.8 µM
GI50 (HL-60; Homo sapiens, HL-60, 72 h): 17.5 ± 2.3 µM
GI50 (ML2; Homo sapiens, ML-2, 72 h): 14.4 ± 2.3 µM
GI50 (K562; Homo sapiens, K562, 72 h): 27.3 ± 0.34 µM
GI50 (RS 4;11; Homo sapiens, RS4-11, 72 h): 6.5 ± 1 µM
GI50 (Jurkat; Homo sapiens, Jurkat, 72 h): 8 ± 1.2 µM

CCn1cc(C#N)c2c3c(=O)cc(-c4ccccc4)[nH]c3ccc21 [Compound 21, 3-Ethyl-9-oxo-7-phenyl-6,9-dihydro-3H-pyrrolo[3,2-f]quinoline-1-carbonitrile]
GI50 (HT-29; Homo sapiens, HT-29, 72 h): > 50 µM
GI50 (ARO; [5]): > 50 µM
GI50 (Hep G2; Homo sapiens, HepG2, 72 h): > 50 µM
GI50 (IGROV; Homo sapiens, IGROV, 72 h): > 50 µM
GI50 (MCF-7; Homo sapiens, MCF7, 72 h): > 50 µM
GI50 (HeLa; Homo sapiens, HeLa, 72 h): > 50 µM
GI50 (HL-60; Homo sapiens, HL-60, 72 h): 0.21 ± 0.01 µM
GI50 (ML2; Homo sapiens, ML-2, 72 h): 0.55 ± 0.03 µM
GI50 (K562; Homo sapiens, K562, 72 h): 0.46 ± 0.008 µM
GI50 (RS 4;11; Homo sapiens, RS4-11, 72 h): 0.13 ± 0.02 µM
GI50 (Jurkat; Homo sapiens, Jurkat, 72 h): 0.3 ± 0.01 µM
GI50 (solid tumor cells): > 50 µM
activity in the leukemia lines (concentration level, in words) (leukemia cells): sub-micromolar

CCn1cc(C(N)=O)c2c3c(=O)cc(-c4ccccc4)[nH]c3ccc21 [Compound 22, 3-Ethyl-9-oxo-7-phenyl-6,9-dihydro-3H-pyrrolo[3,2-f]quinoline-1-caboxamide]
GI50 (HT-29; 72 h exposure, MTT, mean ± SE): > 50 µM
GI50 (ARO; 72 h exposure, MTT, mean ± SE): > 50 µM
GI50 (Hep G2; 72 h exposure, MTT, mean ± SE): > 50 µM
GI50 (IGROV; 72 h exposure, MTT, mean ± SE): > 50 µM
GI50 (MCF-7; 72 h exposure, MTT, mean ± SE): > 50 µM
GI50 (HeLa; 72 h exposure, MTT, mean ± SE): > 50 µM
GI50 (HL-60; 72 h exposure, MTT, mean ± SE): 0.32 ± 0.03 µM
GI50 (ML2; 72 h exposure, MTT, mean ± SE): 0.09 ± 0.02 µM
GI50 (K562; 72 h exposure, MTT, mean ± SE): 1.7 ± 0.5 µM
GI50 (RS 4;11; 72 h exposure, MTT, mean ± SE): 0.03 ± 0.002 µM
GI50 (Jurkat; 72 h exposure, MTT, mean ± SE): 0.05 ± 0.006 µM
inhibition of tubulin assembly at the highest concentration (Bovine brain tubulin; compound 40 μM): less than 50%
IC50 (Bovine brain tubulin): > 40 µM
activity in the leukemia lines (concentration level, in words) (leukemia cells): sub-micromolar
effect on cell-cycle progression (G2/M arrest, in words) (Jurkat cells [2]): only induced G2/M arrest at yet higher concentrations
induction of apoptotic (annexin-V-positive) cells, in words (Jurkat cells [3]): lower efficacy

O=c1c(-c2ccccc2)c[nH]c2ccc3[nH]ccc3c12 [Compound 33, 8-Phenyl-3H-pyrrolo[3,2-f]quinolin-9(6H)-one]
GI50 (HT-29; Homo sapiens, HT-29, 72 h): > 50 µM
GI50 (ARO; [5]): > 50 µM
GI50 (Hep G2; Homo sapiens, HepG2, 72 h): > 50 µM
GI50 (HeLa; Homo sapiens, HeLa, 72 h): > 50 µM
GI50 (HL-60; Homo sapiens, HL-60, 72 h): > 50 µM
GI50 (ML2; Homo sapiens, ML-2, 72 h): > 50 µM
GI50 (K562; Homo sapiens, K562, 72 h): > 50 µM
GI50 [4]: > 50 µM

CCn1ccc2c3c(=O)c(-c4ccccc4)c[nH]c3ccc21 [Compound 34, 3-Ethyl-8-phenyl-3H-pyrrolo[3,2-f]quinolin-9(6H)-one]
GI50 (HT-29; Homo sapiens, HT-29, 72 h): > 50 µM
GI50 (ARO; [5]): > 50 µM
GI50 (Hep G2; Homo sapiens, HepG2, 72 h): > 50 µM
GI50 (HeLa; Homo sapiens, HeLa, 72 h): > 50 µM
GI50 (HL-60; Homo sapiens, HL-60, 72 h): > 50 µM
GI50 (ML2; Homo sapiens, ML-2, 72 h): > 50 µM
GI50 (K562; Homo sapiens, K562, 72 h): > 50 µM
GI50 [4]: > 50 µM

O=c1c(-c2ccccc2)c[nH]c2ccc3c(ccn3CC3CC3)c12 [Compound 35]
GI50 (HT-29; 72 h exposure, MTT, mean ± SE): > 50 µM
GI50 (ARO; 72 h exposure, MTT, mean ± SE): > 50 µM
GI50 (Hep G2; 72 h exposure, MTT, mean ± SE): > 50 µM
GI50 (HeLa; 72 h exposure, MTT, mean ± SE): > 50 µM
GI50 (HL-60; 72 h exposure, MTT, mean ± SE): > 50 µM
GI50 (ML2; 72 h exposure, MTT, mean ± SE): > 50 µM
GI50 (K562; 72 h exposure, MTT, mean ± SE): > 50 µM

CCn1ccc2c3c(=O)c(-c4cccc(OC)c4)c[nH]c3ccc21 [Compound 36, 3-Ethyl-8-(3-methoxyphenyl)-3H-pyrrolo[3,2-f]quinolin-9(6H)-one]
GI50 (HT-29; Homo sapiens, HT-29, 72 h): > 50 µM
GI50 (ARO; [5]): > 50 µM
GI50 (Hep G2; Homo sapiens, HepG2, 72 h): > 50 µM
GI50 (HeLa; Homo sapiens, HeLa, 72 h): > 50 µM
GI50 (HL-60; Homo sapiens, HL-60, 72 h): > 50 µM
GI50 (ML2; Homo sapiens, ML-2, 72 h): > 50 µM
GI50 (K562; Homo sapiens, K562, 72 h): > 50 µM

CCn1ccc2c3c(=O)c(-c4ccc(Br)cc4)c[nH]c3ccc21 [Compound 37, 8-(4-Bromophenyl)-3-ethyl-3H-pyrrolo[3,2-f]quinolin-9(6H)-one]
GI50 (HT-29; Homo sapiens, HT-29, 72 h): > 50 µM
GI50 (ARO; [5]): > 50 µM
GI50 (Hep G2; Homo sapiens, HepG2, 72 h): > 50 µM
GI50 (HeLa; Homo sapiens, HeLa, 72 h): > 50 µM
GI50 (HL-60; Homo sapiens, HL-60, 72 h): > 50 µM
GI50 (ML2; Homo sapiens, ML-2, 72 h): > 50 µM
GI50 (K562; Homo sapiens, K562, 72 h): > 50 µM

CCn1ccc2c3c(=O)cc(-c4ccccc4)[nH]c3ccc21 [Compound 38, 3-ethyl-7-PPyQ, reference compound]
GI50 (HT-29; 72 h exposure, MTT, mean ± SE): 0.03 ± 0.01 µM
GI50 (ARO; 72 h exposure, MTT, mean ± SE): 0.03 ± 0.01 µM
GI50 (Hep G2; 72 h exposure, MTT, mean ± SE): 0.05 ± 0.01 µM
GI50 (IGROV; 72 h exposure, MTT, mean ± SE): 0.06 ± 0.01 µM
GI50 (MCF-7; 72 h exposure, MTT, mean ± SE): 0.04 ± 0.01 µM
GI50 (HeLa; 72 h exposure, MTT, mean ± SE): 0.01 ± 0.008 µM
GI50 (HL-60; 72 h exposure, MTT, mean ± SE): 0.0005 ± 2e-05 µM
GI50 (ML2; 72 h exposure, MTT, mean ± SE): 0.001 ± 0.0003 µM
GI50 (K562; 72 h exposure, MTT, mean ± SE): 0.001 ± 0.0001 µM
GI50 (RS 4;11; 72 h exposure, MTT, mean ± SE): 0.002 ± 0.0003 µM
GI50 (Jurkat; 72 h exposure, MTT, mean ± SE): 0.0005 ± 2e-05 µM
IC50 (Bovine brain tubulin): 0.57 ± 0.02 µM
Colchicine Binding Inhibition [%], 1 μM [1]: 34 ± 2%
Colchicine Binding Inhibition [%], 5 μM [1]: 73 ± 0.7%
